Shown are actives, neighbours in structure and some others; about 2.4% of the full set was active somewhere.
STEP block: inhibitors of human striatal-enriched phosphatase STEP; recombinant STEP, OMFP fluorogenic substrate, fluorescence; inhibition, % at 20 µM; 360,000 compounds, 0.25% hits; AID 588621;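 active = inhibition at 20 µM, scaled per plate between control wells, above about 37%, limit read from the data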
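Also added – OMFP at 25 µM · Test system – STEP tyrosine phosphatase · Technique – FITC-channel fluorescence of OMFP product · Schedule – 20 min at room temperature, dark · Evaluation – control-normalized % inhibition with plate pattern correction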
NadD inh: blocks S. aureus nicotinate mononucleotide adenylyltransferase; 360,000 compounds, 0.78% hits; inhibition, % at 20 µM; purified NadD enzyme, colorimetric absorbance read-out; in the data active = inhibition above about 26%
SUMO1-SIM PPI: alters human SUMO1 binding to SIM partners. P63165. 360,000 compounds, 0.33% hits. inhibition, % at 20 µM. SUMO1 binding to a labelled peptide, TR-FRET, 1 h; in the data active = inhibition above about 37%
Scp1 inh: inhibitors of human Scp-1 phosphatase. AID 493091. Q9GZU7. Recombinant Scp1, phosphopeptide, malachite green phosphate absorbance. inhibition, % at 20 µM. 340,000 compounds, 0.88% hits;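 active = inhibition above about 50% at 20 µM, limit read from the data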
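Incubation: 45 min enzyme reaction at room temperature / System: truncated SCP-1 phosphatase (76-261aa) / Reagent: Phospho 17-mer peptide substrate / Buffer or medium: Acidic Tris acetate buffer with magnesium and detergent / Signal: absorbance at 630 nm / Doses: one concentration, 20 µM, with 1.0% DMSO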
LMPTP block: LMPTP (human) inhibition. AID 651560. 360,000 compounds, 0.22% hits. inhibition, % at 20 µM. P24666. recombinant LMPTP-A, OMFP fluorogenic substrate, fluorescence intensity;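 active = compounds that cut the enzyme signal by at least half of the control window in the single-dose screen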
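Test system – LMPTP-A enzyme · Amount – LMPTP-A at 0.625 nM final in the reaction · Buffer or medium – Bis-Tris pH 6.0, DTT, detergent · Reagent – OMFP 400 µM · Doses – single 20 µM dose · Schedule – reaction 50 min, room temperature, dark · Detection – fluorescence intensity of OMFP turnover product · Evaluation – percent inhibition versus substrate-only and uninhibited controls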
DNMT1 block: DNMT1 (human) enzyme inhibition | inhibition (reported as % activation of signal), % at 10 µM | DNMT1 molecular beacon, Hinp1I cleavage, fluorescence | P26358 | 360,000 compounds, 0.83% hits; in the data active = inhibition above about 50%
Target sequence (P26358 504-1616 limits assumed): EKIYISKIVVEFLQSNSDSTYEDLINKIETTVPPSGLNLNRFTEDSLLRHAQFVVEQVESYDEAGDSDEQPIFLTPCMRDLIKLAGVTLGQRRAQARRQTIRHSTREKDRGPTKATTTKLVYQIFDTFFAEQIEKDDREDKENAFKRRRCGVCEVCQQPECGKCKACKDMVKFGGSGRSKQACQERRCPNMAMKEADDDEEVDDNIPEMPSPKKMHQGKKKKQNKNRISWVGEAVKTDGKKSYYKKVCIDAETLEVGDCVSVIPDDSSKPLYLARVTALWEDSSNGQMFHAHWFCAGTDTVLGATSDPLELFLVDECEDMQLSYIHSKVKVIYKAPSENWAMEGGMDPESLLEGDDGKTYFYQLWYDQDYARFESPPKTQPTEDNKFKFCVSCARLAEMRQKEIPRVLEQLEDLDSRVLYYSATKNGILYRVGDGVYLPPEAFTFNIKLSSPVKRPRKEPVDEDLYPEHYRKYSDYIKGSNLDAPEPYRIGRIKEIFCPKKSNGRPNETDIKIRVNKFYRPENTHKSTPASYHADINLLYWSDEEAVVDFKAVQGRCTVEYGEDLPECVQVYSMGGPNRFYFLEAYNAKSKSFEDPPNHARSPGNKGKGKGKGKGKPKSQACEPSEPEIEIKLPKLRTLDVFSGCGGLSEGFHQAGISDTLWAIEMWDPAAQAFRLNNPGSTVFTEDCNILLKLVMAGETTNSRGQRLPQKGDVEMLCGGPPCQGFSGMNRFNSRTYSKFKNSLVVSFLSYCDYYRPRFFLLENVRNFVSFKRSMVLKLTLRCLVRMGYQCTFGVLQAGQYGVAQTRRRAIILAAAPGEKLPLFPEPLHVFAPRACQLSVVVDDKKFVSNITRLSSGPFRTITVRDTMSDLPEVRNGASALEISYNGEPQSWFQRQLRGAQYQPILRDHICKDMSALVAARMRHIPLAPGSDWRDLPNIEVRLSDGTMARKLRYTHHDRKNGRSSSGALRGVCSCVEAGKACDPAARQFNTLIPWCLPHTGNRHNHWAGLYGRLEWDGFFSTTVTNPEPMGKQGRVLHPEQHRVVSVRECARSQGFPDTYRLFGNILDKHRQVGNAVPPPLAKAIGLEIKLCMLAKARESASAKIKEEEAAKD
Large screens that a line does not name were inactive.

COc1ccc(Cc2c3cc(OC)c(OC)cc3cc[n+]2C)cc1OC	Scp1 inh 101
Cn1c(=O)c(C#N)c(-c2ccc(F)cc2)c2cc(C(=O)c3cc(Cl)cc(Cl)c3O)cnc21	NadD inh 24
O=C(NCCc1ccccn1)c1c(-c2ccsc2)sc2ccccc12	Scp1 inh 100
COc1ccc2oc(=O)cc(-c3cc4cccc(OC)c4o3)c2c1	none
COc1cc2c(cc1OC)C1(Nc3c-2c(C)nn3-c2ccccc2)C(=O)Nc2ccccc21 (centres undefined)	none
CCOc1ccc(Br)cc1S(=O)(=O)Nc1cccc(S(=O)(=O)Nc2ccccc2C(=O)O)c1	none
CN(C)c1ccc(N=Nc2ccc(S(N)(=O)=O)cc2)cc1	STEP block 94, LMPTP block 53
CCOc1ccc(CCNC(=O)c2ccc(CS(=O)Cc3cccc(Cl)c3)o2)cc1 (centres undefined)	none
COc1ccccc1/C=C1\SC(=O)N(CCC(=O)NNC(=O)c2ccccc2Cl)C1=O	none
Cc1ccc(C(=O)N/N=C/c2cccc(OC(=O)/C=C/c3ccco3)c2)cn1	none
O=C(CN1C(=O)/C(=C/c2cccc(Br)c2)SC1=S)NC1=NCCS1	NadD inh 34
O=C1C(C2=C(O)c3ccccc3C2=O)=Nc2ccccc21	Scp1 inh 52
O=C(CN1C(=O)/C(=C/c2ccccc2)SC1=S)NNC(=O)c1ccccc1O	NadD inh 37
CCn1cc(C(=O)O)c(=O)c2cc(F)c(N3CCN(C(=S)NC(=O)c4ccccc4Br)CC3)cc21	LMPTP block 68
COc1cc2c(oc(=O)c3cc(C)cc(OC)c32)c2c(C3OC(C)C(O)C(C)(O)C3O)ccc(O)c12 (centres undefined)	DNMT1 block 63
COc1cccc(CNc2nc(NCC3CC3)nc3ccsc23)c1OC	LMPTP block 60 (no result: Scp1 inh)
CC(C)C(=O)N1CCC(Cc2ccccc2)CC1	none
Cc1ccc(O)c(N=CC2=C(O)c3ccccc3C2=O)c1	DNMT1 block 57
Cc1cccc(-c2cc3c(N=O)c4ccccc4c-3n[nH]2)c1	none
O=C1CSC(=S)N1/N=C/c1ccc(O)c(O)c1O	Scp1 inh 53, LMPTP block 65
O=C(Cn1cc(C(=O)c2ccco2)c2ccccc21)NCc1ccco1	none
CCCCNC(=O)c1sc(=S)n2c1[nH]c(=O)c1ccccc12	none
Cc1ccc(Cn2c(=N)c(S(=O)(=O)c3ccc(Br)cc3)cc3c(=O)n4ccccc4nc32)cc1	none
Nc1nn2cc(-c3ccc(Br)cc3)nc2c2ccccc12	SUMO1-SIM PPI 65
O=C(Cc1ccc(-n2c(=O)c3ccccc3n(Cc3ccc(F)cc3)c2=O)cc1)NCC1CCCO1 (centres undefined)	SUMO1-SIM PPI 40
Clc1ccc2c(c1)-c1ccccc1C1=NCCN12	DNMT1 block 51 (no result: Scp1 inh)
COc1cccc(/C=N/NC(=O)c2c(-c3ccccc3)noc2C)c1OC	none
C[n+]1c(-c2ccccc2)cc2c(=Cc3ccc([N+](=O)[O-])cc3)c3ccccc3n21	DNMT1 block 52
COCCSc1nnc(NS(=O)(=O)c2ccc(F)cc2)s1	none
O=C(NC(=S)NCCC1=CCCCC1)c1ccccc1Br	Scp1 inh 67
Cc1[nH]n(C(N)=S)c(=O)c1N=Nc1cccc(C(F)(F)F)c1	none
CC(C)(C)c1cc[n+](/C(C(=S)Nc2ccccc2F)=C(/[O-])c2ccc3c(c2)OCCO3)cc1	none
C[n+]1c(-c2ccccc2)cc2c(=Cc3ccccc3)c3ccccc3n21	DNMT1 block 50
O=C(O)c1nccnc1C(=O)Nc1ccccc1-c1ccccc1	none
Cc1cccc(S(=O)Cc2ccc(C(=O)NC3CCN(Cc4ccccc4)CC3)o2)c1 (centres undefined)	none
Cc1ccc(-c2cc3c(N=O)c4ccccc4c-3n[nH]2)cc1	DNMT1 block 75
O=C(O)C(Cc1ccccc1)N1C(=O)/C(=C/c2cccnc2)SC1=S (centres undefined)	none
c1ccc(-c2nc(NC3CCCC3)c3ccccc3n2)cc1	LMPTP block 62
COc1ccc(C)cc1NC(=O)CNC(=O)Cn1ccc2ccccc2c1=O	none
O=C(NCCN1CCOCC1)C1CCN(S(=O)(=O)N2CCCCC2)CC1	SUMO1-SIM PPI 64
COc1ccccc1C1c2[nH]c3ccccc3c2C[C@H]2C(=O)N(C3CCN(Cc4ccccc4)CC3)CC(=O)N12 (some centres undefined)	none
COC(=O)c1cccc2c(C(=O)O)cc(-c3ccccc3)nc12	none
CC1=C(C(=O)NC2CCCc3c2cnn3-c2ccc(F)cc2F)OCCO1 (centres undefined)	none
COc1cc(C2Nc3cccc4cccc(c34)N2)cc(OC)c1OC(C)=O	NadD inh 43
COc1ccccc1N=Nc1ccc(O)c2ncccc12	NadD inh 31
Cc1ccc(CN2CCC(CNS(=O)(=O)c3ccc(-c4ccc(=O)[nH]n4)s3)CC2)cc1	none
CN1C(=O)/C(=C/c2ccc(C(=O)Nc3ccc(O)cc3C(=O)O)cc2)SC1=S	STEP block 98, NadD inh 40
O=C(O)c1ccc(S(=O)(=O)c2ccccc2)cc1	none
Clc1ccc(SCc2cc(Cl)nc(-c3ccccc3)n2)cc1	none
CC(=O)c1ccc(NC(=O)Nc2ccc(Cl)cc2)cc1	none
CCCN(CCC)C(=O)CC(c1ccc(F)cc1)c1ccco1 (centres undefined)	STEP block 48
COc1ccc(-c2cc(=O)c3c(O)cc(OC4OC(COC5OC(C)C(O)C(O)C5O)C(O)C(O)C4O)cc3o2)cc1O (centres undefined)	none
CCc1nnc(NC(=O)CSc2nc3[nH]c(=O)cc(O)c3s2)s1	none
O=Nc1c2cc(-c3ccccc3)[nH]nc-2c2ccccc12	Scp1 inh 62
Cn1c2ccc(F)cc2c2ncn(Cc3ccco3)c(=O)c21	none
CCC(CC)c1nnc(NC(=O)CN2C(=O)C3C4C=CC(C4)C3C2=O)s1 (centres undefined)	none
Cc1ccc(C(=O)Nc2nc(-c3ccco3)c(-c3ccco3)s2)o1	NadD inh 31
Cc1ccc(N(C(=O)CCC(=O)Nc2nccs2)C(C(=O)NC(C)(C)C)c2ccc(O)cc2)cc1 (centres undefined)	none
N#Cc1ccc(C(=O)Nc2cc(S(=O)(=O)N3CCCC3)ccc2OCC(F)(F)F)cc1	none
Nc1ccc(O)cc1C(=O)OCC(=O)c1ccc(C2CCCCC2)cc1	none
COc1ccc(CCC(=O)OCC(=O)Nc2ccc3[nH]c(=O)[nH]c3c2)cc1	none
Cc1cc(C)c(C(N)=O)c(NCCc2ccccc2)n1	none
